Laboratory results as given in ChEMBL document CHEMBL1629649, “Multiple regulatory pathways associated with high-level ciprofloxacin and multidrug resistance in Salmonella enterica serovar enteritidis: involvement of RamA and other global regulators” (2009).
In brackets after ≈: the same amount, converted by molar mass.

Columns and labels:
Format in all cases: functional, Salmonella enterica subsp. enterica serovar Enteritidis
Salmonella enteritidis [1] = experiment: Antimicrobial activity against marA::aph-deficient ciprofloxacin-resistant Salmonella enterica serovar enteritidis isolate 104-cip harboring gyrA D87Y,S83F mutant gene by Etest
In short: (§1)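 Deletions (acrB, marA, soxS or ramA) were moved from SL1344 mutants into the isolates by P22 phage transduction. Transductants were selected on LB agar with 50 µg/ml kanamycin, and insertion of the kanamycin resistance gene was confirmed by PCR. MICs were then determined by Etest.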

Salmonella enteritidis [2] = experiment: Antimicrobial activity against Salmonella enterica serovar enteritidis isolate 5408 harboring gyrA gene by Etest
Salmonella enteritidis [3] = experiment: Antimicrobial activity against acrB::aph-deficient Salmonella enterica serovar enteritidis isolate 5408 harboring gyrA D87Y mutant gene by Etest; in short: as §1
Salmonella enteritidis [4] = experiment: Antimicrobial activity against ciprofloxacin-resistant Salmonella enterica serovar enteritidis isolate 5408-cip harboring gyrA gene, gyrB E466D, parE V461G mutant gene by Etest
In short: (§2)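 Wild-type alleles of the target genes were carried on plasmids and introduced into the ciprofloxacin-selected mutants by electrotransformation. Transformants were selected on LB agar with 50 µg/ml kanamycin at 37°C overnight. Quinolone MICs of the transformants were read by Etest strips alongside those of the parent and mutant strains.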

Salmonella enteritidis [5] = experiment: Antimicrobial activity against ciprofloxacin-resistant Salmonella enterica serovar enteritidis isolate 5408-cip harboring gyrB gene gyrA D87Y, parE V461G mutant gene by Etest; in short: as §2
Salmonella enteritidis [6] = experiment: Antimicrobial activity against ciprofloxacin-resistant Salmonella enterica serovar enteritidis isolate 5408-cip harboring parE gene gyrA D87Y, gyrB E466D mutant gene by Etest; in short: as §2
Salmonella enteritidis [7] = experiment: Antimicrobial activity against acrB::aph-deficient ciprofloxacin-resistant Salmonella enterica serovar enteritidis isolate 5408-cip harboring gyrA D87Y, gyrB E466D, parE V461G mutant gene by Etest; in short: as §1
Salmonella enteritidis [8] = experiment: Antimicrobial activity against ramA::aph-deficient ciprofloxacin-resistant Salmonella enterica serovar enteritidis isolate 5408-cip harboring gyrA D87Y, gyrB E466D, parE V461G mutant gene by Etest; in short: as §1
Salmonella enteritidis [9] = experiment: Antimicrobial activity against Salmonella enterica serovar enteritidis isolate CUH48 by Etest
Salmonella enteritidis [10] = experiment: Antimicrobial activity against Salmonella enterica serovar enteritidis isolate CUH52 by Etest
Salmonella enteritidis [11] = experiment: Antimicrobial activity against Salmonella enterica serovar enteritidis isolate NCTC 13349 by Etest
Salmonella enteritidis [12] = experiment: Antimicrobial activity against Salmonella enterica serovar enteritidis isolate 54 harboring gyrA D87Y mutant gene by Etest
Salmonella enteritidis [13] = experiment: Antimicrobial activity against Salmonella enterica serovar enteritidis isolate 58 harboring gyrA D87Y mutant gene by Etest
Salmonella enteritidis [14] = experiment: Antimicrobial activity against Salmonella enterica serovar enteritidis isolate 51 harboring gyrA D87Y mutant gene by Etest
Salmonella enteritidis [15] = experiment: Antimicrobial activity against acrB::aph-deficient Salmonella enterica serovar enteritidis isolate 51 harboring gyrA D87Y mutant gene by Etest; in short: as §1
Salmonella enteritidis [16] = experiment: Antimicrobial activity against acrB::aph-deficient Salmonella enterica serovar enteritidis isolate CUH60 harboring gyrA D87Y mutant gene by Etest; in short: as §1
Salmonella enteritidis [17] = experiment: Antimicrobial activity against acrB::aph-deficient Salmonella enterica serovar enteritidis isolate 4931 harboring gyrA D87Y mutant gene by Etest; in short: as §1
Salmonella enteritidis [18] = experiment: Antimicrobial activity against Salmonella enterica serovar enteritidis isolate 104 harboring gyrA gene by Etest
Salmonella enteritidis [19] = experiment: Antimicrobial activity against acrB::aph-deficient Salmonella enterica serovar enteritidis isolate 104 harboring gyrA D87Y mutant gene by Etest; in short: as §1
Salmonella enteritidis [20] = experiment: Antimicrobial activity against ciprofloxacin-resistant Salmonella enterica serovar enteritidis isolate 104-cip harboring gyrA gene by Etest; in short: as §2
Salmonella enteritidis [21] = experiment: Antimicrobial activity against acrB::aph-deficient ciprofloxacin-resistant Salmonella enterica serovar enteritidis isolate 104-cip harboring gyrA D87Y,S83F mutant gene by Etest; in short: as §1
Salmonella enteritidis [22] = experiment: Antimicrobial activity against soxS::aph-deficient ciprofloxacin-resistant Salmonella enterica serovar enteritidis isolate 104-cip harboring gyrA D87Y,S83F mutant gene by Etest; in short: as §1

Structure (SMILES): O=C(O)c1cn(C2CC2)c2cc(N3CCNCC3)c(F)cc2c1=O [CIPROFLOXACIN]
- MIC (Salmonella enteritidis [1]): 4 µg/mL (≈ 12.1 µM)
- MIC (Salmonella enteritidis [2]): 0.032 µg/mL (≈ 0.0966 µM)
- MIC (Salmonella enteritidis [3]): 0.047 µg/mL (≈ 0.142 µM)
- MIC (Salmonella enteritidis [4]): 1 µg/mL (≈ 3.02 µM)
- MIC (Salmonella enteritidis [5]): 3 µg/mL (≈ 9.05 µM)
- MIC (Salmonella enteritidis [6]): > 32 µg/mL
- MIC (Salmonella enteritidis [7]): 0.5 µg/mL (≈ 1.51 µM)
- MIC (Salmonella enteritidis [8]): 4 µg/mL (≈ 12.1 µM)
- MIC (Salmonella enteritidis [9]): 0.016 µg/mL (≈ 0.0483 µM)
- MIC (Salmonella enteritidis [10]): 0.016 µg/mL (≈ 0.0483 µM)
- MIC (Salmonella enteritidis [11]): 0.023 µg/mL (≈ 0.0694 µM)
- MIC (Salmonella enteritidis [12]): 0.19 µg/mL (≈ 0.573 µM)
- MIC (Salmonella enteritidis [13]): 0.125 µg/mL (≈ 0.377 µM)
- MIC (Salmonella enteritidis [14]): 0.19 µg/mL (≈ 0.573 µM)
- MIC (Salmonella enteritidis [15]): 0.032 µg/mL (≈ 0.0966 µM)
- MIC (Salmonella enteritidis [16]): 0.032 µg/mL (≈ 0.0966 µM)
- MIC (Salmonella enteritidis [17]): 0.047 µg/mL (≈ 0.142 µM)
- MIC (Salmonella enteritidis [18]): 0.047 µg/mL (≈ 0.142 µM)
- MIC (Salmonella enteritidis [19]): 0.032 µg/mL (≈ 0.0966 µM)
- MIC (Salmonella enteritidis [20]): 0.094 µg/mL (≈ 0.284 µM)
- MIC (Salmonella enteritidis [21]): 0.38 µg/mL (≈ 1.15 µM)
- MIC (Salmonella enteritidis [22]): 1.5 µg/mL (≈ 4.53 µM)
